The record followed here is ChEMBL document CHEMBL2062504, “Diterpenoid alkaloids from the lateral root of Aconitum carmichaelii” (J Nat Prod, 2012).

Each structure is given as a SMILES string. Calls of active or inactive are those of the source. The rule behind the calls is not given here.

One data set has as its system Liver microsomes. The experiment in a line: Antioxidant activity in rat liver microsome assessed as inhibition of FeSO4-induced lipid peroxidation at 10 uM incubated for 15 mins prior to FeSO4-challenge measured after 15 mins by modified thiobarbituric acid method. It counts as functional. Background: Liver microsomes are vesicles of endoplasmic reticulum, rich in cytochrome P450 enzymes.

Another data set concerns KETR3. The experiment in a line: Cytotoxicity against human Ketr3 cells at 10 uM after 96 hrs by MTT assay. It counts as functional, cell-based. (Tetrazolium dyes change colour on reduction, which living cells bring about.)
Another data set has as its system WB-F344. The experiment in a line: Hepatoprotective activity against DL-galactosamine-induced cell death in rat WB-F344 cells at 10 uM incubated for 1 hr prior to DL-galactosamine-challenge measured after 24 hrs by MTT assay. It counts as functional, cell-based.
For another data set, the system named is BGC-823. As to the kind of experiment: Cytotoxicity against human BGC823 cells at 10 uM after 96 hrs by MTT assay. It counts as functional, cell-based.
The test system of another data set is HCT-8. As to the kind of experiment: Cytotoxicity against human HCT8 cells at 10 uM after 96 hrs by MTT assay. It counts as functional, cell-based.
The next data set relates to MCF7. The experiment in a line: Cytotoxicity against human MCF7 cells at 10 uM after 96 hrs by MTT assay. It counts as functional, cell-based.
The test system of data set [1] is Peritoneal macrophage cell. The experiment in a line: Antiinflammatory activity in mouse peritoneal macrophages assessed as inhibition of nitric oxide production at 10 uM. It counts as functional, cell-based.
Another data set deals with Bel-7402. As to the kind of experiment: Cytotoxicity against human Bel7402 cells at 10 uM after 96 hrs by MTT assay. It counts as functional, cell-based.
For a further data set, the system named is A549. As to the kind of experiment: Cytotoxicity against human A549 cells at 10 uM after 96 hrs by MTT assay. It counts as functional, cell-based.
Data set [2] relates to Mus musculus. The experiment in a line: Analgesic activity in mouse assessed as reduction in acetic acid-induced writhing at 0.5 mg/kg, ip relative to vehicle-treated control. It counts as functional. The arrangement: scale not given: the % may be the effect or the level left. The following applies: route intraperitoneal. Put shortly:
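Acetic acid-induced writhing test in mice. Compound given intraperitoneally at 0.5 mg/kg. Analgesia expressed as percent reduction in number of writhes versus blank control.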

Data set [3] in a line: Toxicity in ip dosed mouse acetic acid wrtihe model. Format: organism-based. As to conditions: in vivo. Put shortly: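 Acute toxicity in mice dosed intraperitoneally, reported as LD50 in mg/kg.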
The test system of data set [4] is Mus musculus. The experiment in a line: Toxicity in mouse acetic acid writhe model assessed as mortality at 5 mg/kg, ip. It counts as organism-based. Set-up: dose 5 mg/kg, route intraperitoneal. As to conditions: in vivo. Put shortly: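 Mice given 5 mg/kg ip in the acetic acid-induced writhing test; deaths recorded, alongside percent reduction of writhes versus blank control.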

Data set [5] concerns Mus musculus. The experiment in a line: Analgesic activity in mouse assessed as reduction in acetic acid-induced writhing at 5 mg/kg, ip relative to vehicle-treated control. It counts as functional. Set-up: scale not given: the % may be the effect or the level left. As to conditions: route intraperitoneal. The method in brief:
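Mice dosed ip at 5 mg/kg, then given acetic acid to provoke writhing. Writhes were counted, and the value is the percent reduction in writhes compared with a blank control group, reported as mean ± deviation.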
(In general: In writhing tests, fewer writhes than in controls are read as antinociception.)

The test system of a further data set is PC-12. The experiment in a line: Neuroprotective activity against serum starvation-induced cell death in rat PC12 cells assessed as cell viability at 10 uM incubated for 24 hrs prior to serum starvation measured after 24 hrs by MTT assay (reference value: 55.1+/-4.2%). It counts as functional. The following applies: read-out: Activity.

The LD50 is the dose expected to kill half of the subjects tested. For the compound `COC[C@@]12CC[C@H](OC)[C@]34C(C([C@H](OC)[C@H]13)[C@]1(OC(C)=O)[C@H]3[C@@H](OC(=O)c5ccccc5)[C@](O)(C[C@H]34)[C@@H](OC)[C@@H]1O)N(C)C2` [HYPACONITINE], the inhibition entry (in the data set with Liver microsomes; in data set [1]) was “inactive” in each case. Besides, the result in the data set with KETR3, with WB-F344, in the data set with BGC-823, with HCT-8, in the data set with MCF7 and in the data set on Bel-7402 was inactive. The result in the data set on A549 was inactive. The figures for the Activity in the data set on Mus musculus [2] and with Mus musculus [4] were 36% and “Toxic”, respectively. In [3], this compound showed an LD50 of 2.65 mg/kg.
With `COC[C@]12CN(C)C3[C@@H]4[C@H](OC)[C@H]1[C@@]3([C@@H](OC)C[C@H]2O)[C@]1(O)C[C@@]2(O)[C@H](OC(=O)c3ccccc3)[C@@H]1[C@]4(OC)[C@@H](O)[C@@H]2OC` (stereo in doubt; 7), the Activity in the data set with Mus musculus [5] is listed as 35%.
Regarding `COC[C@@]12CC[C@H](OC)[C@]34C([C@H]([C@H](OC)[C@H]13)[C@]1(OC(C)=O)[C@H]3[C@@H](OC(=O)c5ccccc5)[C@](O)(C[C@H]34)[C@H](OC)[C@@H]1O)N(C)C2`, the inhibition entry (in the data set with Liver microsomes; in data set [1]) was “inactive” each time. In addition, the result with KETR3, in the data set with WB-F344, in the data set with BGC-823, in the data set with HCT-8, in the data set with MCF7 and in the data set with Bel-7402 was inactive. In addition, in the data set on A549, the result was inactive. The Activity in the data set on Mus musculus [2] was 30%; with Mus musculus [4], “Toxic”. For the same compound, the LD50 in [3] came out at 4.37 mg/kg.
Regarding `CCN1C[C@]2(COC)[C@H](O)C[C@H](OC)[C@]34C1[C@H]([C@H](OC)[C@H]23)[C@]1(O)[C@H]2[C@@H](OC(=O)c3ccccc3)[C@](O)(C[C@H]24)[C@@H](OC)[C@@H]1O`, the inhibition result (in the data set with Liver microsomes; in data set [1]) was “inactive” throughout. Besides, the viability at 10 µM in the data set with PC-12 was found to be 70.8%. Besides, the result in the data set on KETR3, in the data set with WB-F344, with BGC-823, in the data set on HCT-8, in the data set on MCF7 and with Bel-7402 was inactive. Besides, the outcome in the data set on A549 was inactive.
As for `COC[C@]12CN(C)C3[C@@H]4[C@H](OC)[C@H]1[C@@]3([C@@H](OC)C[C@H]2O)[C@]1(O)C[C@@]2(O)[C@H](OC(=O)c3ccccc3)[C@@H]1[C@]4(OC)[C@@H](O)[C@@H]2OC` (stereo in doubt; 8), in the data set with Mus musculus [5], the Activity is given as 56%.
Take `CCN1C[C@]2(COC)CC[C@H](OC)[C@]34C1[C@H]([C@H](O)[C@H]23)[C@]1(OC)[C@H]2[C@@H](OC(=O)c3ccccc3)[C@H](C[C@H]24)[C@@H](OC)[C@@H]1O`: the inhibition entry (in the data set on Liver microsomes; in data set [1]) was “inactive” each time. For the same compound, the viability at 10 µM in the data set on PC-12 worked out at 75.8%. For the same compound, the outcome in the data set with KETR3, in the data set on WB-F344, with BGC-823, in the data set on HCT-8, in the data set with MCF7 and in the data set with Bel-7402 was inactive. The result in the data set on A549 was inactive.
For `COC[C@]12CN(C)C3[C@@H]4[C@H](OC)[C@H]1[C@@]3([C@@H](OC)C[C@H]2O)[C@@H]1C[C@@]2(O)[C@H](OC(=O)c3ccccc3)[C@@H]1[C@]4(OC(=O)c1ccccc1)[C@@H](O)[C@@H]2OC`, the inhibition result (in the data set with Liver microsomes; in data set [1]) was “inactive” in each case. The viability at 10 µM with PC-12 was 74.7%. In addition, the outcome with KETR3, in the data set on WB-F344, in the data set with BGC-823, in the data set with HCT-8, with MCF7 and in the data set on Bel-7402 was inactive. In addition, the result in the data set on A549 was inactive.
For the compound `C=C1C[C@@]23C[C@H]4[C@@H]5[C@@]6(C)C[C@H](OC(=O)CC)C[C@@]57[C@@H]2[C@H](O)[C@@H]1[C@H](OC(=O)[C@@H](C)CC)C3[C@H]7[N+]4(C)[C@H]6O`, the inhibition entry (in the data set with Liver microsomes; in [1]) was “inactive” each time. Also, the result with KETR3, with WB-F344, in the data set on BGC-823, in the data set on HCT-8, in the data set with MCF7 and in the data set on Bel-7402 was inactive. Besides, the outcome in the data set with A549 was inactive.
